Data: ChEMBL document CHEMBL1153428, “Synthesis and structure-activity relationships of amide derivatives of (4,4-difluoro-1,2,3,4-tetrahydro-5H-1-benzazepin-5-ylidene)acetic acid as selective arginine vasopressin V2 receptor agonists” (Bioorg Med Chem, 2009)
Active and inactive are the calls of the source. No cut-off for these calls is given here.

Legend:
Vasopressin V1a receptor = Vasopressin V1a receptor (Homo sapiens, UniProt P37288); experiment: Displacement of [3H]vasopressin from human V1a receptor expressed in CHO cells; format: cell-based
Sequence of Vasopressin V1a receptor (P37288 whole entry): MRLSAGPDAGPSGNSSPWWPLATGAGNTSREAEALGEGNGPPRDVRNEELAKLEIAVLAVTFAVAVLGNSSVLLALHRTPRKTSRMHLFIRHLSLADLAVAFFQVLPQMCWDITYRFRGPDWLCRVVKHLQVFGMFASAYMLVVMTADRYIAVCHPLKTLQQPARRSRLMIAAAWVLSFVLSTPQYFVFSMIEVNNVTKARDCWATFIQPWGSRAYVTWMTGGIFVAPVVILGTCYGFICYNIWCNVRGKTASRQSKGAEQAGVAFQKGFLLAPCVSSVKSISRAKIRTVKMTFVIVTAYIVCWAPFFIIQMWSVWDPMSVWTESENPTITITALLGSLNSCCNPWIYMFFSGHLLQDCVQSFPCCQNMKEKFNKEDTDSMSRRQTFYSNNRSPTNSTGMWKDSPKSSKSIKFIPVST
Procedure, shortened: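 Membrane receptors from CHO cells expressing human V1a were used in a radioligand competition binding format. Ki values come from triplicate assays.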

Homo sapiens = species: Homo sapiens; experiment: Selectivity for human V1a receptor to human V2 receptor
Vasopressin V2 receptor [1] = target: T1, Vasopressin V2 receptor (Homo sapiens, UniProt P30518); experiment: Displacement of [3H]vasopressin from human V2 receptor expressed in CHO cells; format: cell-based
T1 sequence (P30518 whole entry): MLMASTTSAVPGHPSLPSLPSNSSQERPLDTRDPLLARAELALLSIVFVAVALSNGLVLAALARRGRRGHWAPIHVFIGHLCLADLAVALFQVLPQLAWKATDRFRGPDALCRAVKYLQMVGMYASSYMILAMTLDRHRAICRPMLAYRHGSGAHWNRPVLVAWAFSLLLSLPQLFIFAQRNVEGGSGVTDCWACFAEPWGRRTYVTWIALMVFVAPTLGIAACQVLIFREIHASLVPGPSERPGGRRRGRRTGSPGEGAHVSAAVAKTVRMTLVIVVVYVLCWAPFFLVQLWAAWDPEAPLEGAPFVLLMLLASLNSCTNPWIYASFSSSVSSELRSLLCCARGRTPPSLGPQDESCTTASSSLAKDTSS

Vasopressin V2 receptor [2] = target: T1, Vasopressin V2 receptor; experiment: Agonist activity at human V2 receptor expressed in CHO cells assessed as increase in cAMP level; format: functional, cell-based
Procedure, shortened: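 CHO cells stably expressing human V2 were grown in α-MEM with 10% FBS and 0.1% amethopterin at 37 °C, then serum-starved for 24 h. Compound was added in α-MEM with 1 mmol/L IBMX and 0.1% BSA for 10 min at 37 °C. Cells were lysed in PBS with 0.2% Triton X-100 and cAMP was read by HTRF. EC50 was derived by logistic regression; Emax was expressed as % of the AVP maximum. Assays were run in triplicate.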

Vasopressin V2 receptor [3] = target: T1, Vasopressin V2 receptor; experiment: Intrinsic activity at human V2 receptor expressed in CHO cells assessed as increase in cAMP level relative to arginine vasopressin; format: functional, cell-based
Procedure, shortened: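 CHO cells stably expressing human V2 receptors, grown in α-MEM with 10% FBS, serum-starved 24 h. Compound added in α-MEM with 1 mmol/L IBMX and 0.1% BSA, 10 min at 37 °C. Cells lysed in PBS with 0.2% Triton X-100; cAMP read by HTRF. Maximum response expressed as % of AVP maximum (100%); triplicate.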

Rattus norvegicus = experiment: Antidiuretic effect in iv dosed water-loaded Wistar rat assessed as suppression of urinary excretion within 4 hrs; format: functional, organism-based; conditions: Urine
Cytochrome P450 2C19 = Cytochrome P450 2C19 (Homo sapiens, UniProt P33261); experiment: Inhibition of recombinant CYP2C19 by fluorescent P450 inhibition assay
Sequence of Cytochrome P450 2C19 (P33261 whole entry): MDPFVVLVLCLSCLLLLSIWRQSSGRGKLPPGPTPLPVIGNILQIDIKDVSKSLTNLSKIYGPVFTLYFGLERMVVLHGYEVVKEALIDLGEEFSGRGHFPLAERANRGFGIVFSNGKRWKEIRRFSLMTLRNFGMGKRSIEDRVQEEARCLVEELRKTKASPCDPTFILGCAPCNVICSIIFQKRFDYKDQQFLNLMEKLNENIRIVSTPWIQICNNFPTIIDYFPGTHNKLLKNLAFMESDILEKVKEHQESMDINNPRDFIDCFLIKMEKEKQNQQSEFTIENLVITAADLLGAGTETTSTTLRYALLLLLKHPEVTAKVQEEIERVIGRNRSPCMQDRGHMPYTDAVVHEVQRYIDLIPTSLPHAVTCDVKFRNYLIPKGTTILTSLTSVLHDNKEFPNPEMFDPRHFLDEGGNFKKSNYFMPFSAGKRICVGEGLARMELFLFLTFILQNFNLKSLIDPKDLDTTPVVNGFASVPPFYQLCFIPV

Cytochrome P450 3A4 = Cytochrome P450 3A4 (Homo sapiens, UniProt P08684); experiment: Inhibition of CYP3A4 in human liver microsome assessed as 1'-hydroxymidazolam formation by competitive inhibition assay
Sequence of Cytochrome P450 3A4 (P08684 whole entry): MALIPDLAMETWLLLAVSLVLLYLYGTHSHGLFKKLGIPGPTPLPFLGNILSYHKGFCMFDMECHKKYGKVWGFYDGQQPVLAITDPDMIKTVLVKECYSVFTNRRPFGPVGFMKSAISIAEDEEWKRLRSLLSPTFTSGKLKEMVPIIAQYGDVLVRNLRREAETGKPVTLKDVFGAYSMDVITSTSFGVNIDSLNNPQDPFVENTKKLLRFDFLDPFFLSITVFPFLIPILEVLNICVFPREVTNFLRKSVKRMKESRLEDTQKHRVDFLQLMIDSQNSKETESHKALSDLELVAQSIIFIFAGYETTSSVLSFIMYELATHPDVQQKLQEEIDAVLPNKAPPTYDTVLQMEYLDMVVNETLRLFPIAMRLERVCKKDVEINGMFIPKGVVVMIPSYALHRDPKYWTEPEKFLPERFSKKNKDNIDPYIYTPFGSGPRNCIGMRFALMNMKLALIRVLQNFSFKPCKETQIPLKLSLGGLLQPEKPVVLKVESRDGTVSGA

Cytochrome P450 2C9 = Cytochrome P450 2C9 (Homo sapiens, UniProt P11712); experiment: Inhibition of recombinant CYP2C9 by fluorescent P450 inhibition assay
Sequence of Cytochrome P450 2C9 (P11712 whole entry): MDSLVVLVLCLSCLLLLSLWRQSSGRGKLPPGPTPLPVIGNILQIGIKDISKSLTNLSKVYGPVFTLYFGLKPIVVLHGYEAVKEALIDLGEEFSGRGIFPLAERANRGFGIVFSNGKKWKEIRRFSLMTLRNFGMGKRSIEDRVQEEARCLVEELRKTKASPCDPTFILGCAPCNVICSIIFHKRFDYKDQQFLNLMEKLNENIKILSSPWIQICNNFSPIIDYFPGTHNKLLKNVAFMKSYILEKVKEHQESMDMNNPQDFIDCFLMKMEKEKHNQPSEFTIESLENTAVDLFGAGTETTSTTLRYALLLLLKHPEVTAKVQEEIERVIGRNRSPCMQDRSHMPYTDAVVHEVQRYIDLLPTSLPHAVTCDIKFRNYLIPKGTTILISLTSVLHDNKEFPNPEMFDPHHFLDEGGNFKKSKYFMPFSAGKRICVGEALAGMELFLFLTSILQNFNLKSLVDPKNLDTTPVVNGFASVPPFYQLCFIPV

Cytochrome P450 2D6 = Cytochrome P450 2D6 (Homo sapiens, UniProt P10635); experiment: Inhibition of recombinant CYP2D6 by fluorescent P450 inhibition assay
Sequence of Cytochrome P450 2D6 (P10635 whole entry): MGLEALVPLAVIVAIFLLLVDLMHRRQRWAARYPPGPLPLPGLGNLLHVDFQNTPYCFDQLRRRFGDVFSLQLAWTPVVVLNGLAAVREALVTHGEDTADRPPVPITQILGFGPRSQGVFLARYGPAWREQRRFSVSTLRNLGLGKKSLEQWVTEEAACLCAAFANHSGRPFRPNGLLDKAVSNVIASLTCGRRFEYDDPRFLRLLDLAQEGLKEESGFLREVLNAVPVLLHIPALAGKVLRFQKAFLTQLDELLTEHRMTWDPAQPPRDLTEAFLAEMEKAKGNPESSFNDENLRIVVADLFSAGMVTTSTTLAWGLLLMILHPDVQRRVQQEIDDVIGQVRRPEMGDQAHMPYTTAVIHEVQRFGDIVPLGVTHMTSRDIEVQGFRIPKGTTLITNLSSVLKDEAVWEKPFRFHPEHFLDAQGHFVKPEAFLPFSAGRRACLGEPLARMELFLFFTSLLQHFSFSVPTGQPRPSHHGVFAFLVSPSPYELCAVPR

With Cc1ccn(-c2ccc(C(=O)N3CCC(F)(F)/C(=C\C(=O)NCC(N)=O)c4ccccc43)c(Cl)c2)n1 the Ki (Vasopressin V1a receptor) was 40 nM, the Ratio Ki (Homo sapiens) was 3.6 and the Ki (Vasopressin V2 receptor [1]) was 11 nM.

For Cc1ccn(-c2ccc(C(=O)N3CCC(F)(F)/C(=C\C(=O)NCc4ccncc4)c4ccccc43)c(Cl)c2)n1, the Ki (Vasopressin V1a receptor) was 15 nM, the Ratio Ki (Homo sapiens) was 0.75 and the Ki (Vasopressin V2 receptor [1]) was 20 nM.

Compound Cc1ccn(-c2ccc(C(=O)N3CCC(F)(F)/C(=C\C(=O)NCc4cccc(N(C)C)n4)c4ccccc43)c(Cl)c2)n1 has a Ki (Vasopressin V1a receptor) of 48 nM, a Ratio Ki (Homo sapiens) of 4.4 and a Ki (Vasopressin V2 receptor [1]) of 11 nM.

Cc1ccn(-c2ccc(C(=O)N3CCC(F)(F)/C(=C\C(=O)NCc4cccc(N)n4)c4ccccc43)c(Cl)c2)n1 gave a Ki (Vasopressin V1a receptor) of 38 nM, a Ratio Ki (Homo sapiens) of 3.8 and a Ki (Vasopressin V2 receptor [1]) of 10 nM.

Compound Cc1ccn(-c2ccc(C(=O)N3CCC(F)(F)/C(=C\C(=O)NCc4cccnn4)c4ccccc43)c(Cl)c2)n1 has a Ki (Vasopressin V1a receptor) of 43 nM, an EC50 (Vasopressin V2 receptor [2]) of 16 nM and an Emax (Vasopressin V2 receptor [3]) of 86.4%. The Activity (Rattus norvegicus) was “Active” and the Ki (Vasopressin V2 receptor [1]) was 3.4 nM.

Cc1ccn(-c2ccc(C(=O)N3CCC(F)(F)/C(=C\C(=O)NCc4nc5ccccc5s4)c4ccccc43)c(Cl)c2)n1 gave a Ki (Vasopressin V1a receptor) of 55 nM, a Ratio Ki (Homo sapiens) of 5 and a Ki (Vasopressin V2 receptor [1]) of 11 nM.

Cc1ccn(-c2ccc(C(=O)N3CCC(F)(F)/C(=C\C(=O)NCc4ccncn4)c4ccccc43)c(Cl)c2)n1 was tested, and the Ki (Vasopressin V1a receptor) was 44 nM, the Ratio Ki (Homo sapiens) was 4 and the Ki (Vasopressin V2 receptor [1]) was 11 nM.

Cc1ccn(-c2ccc(C(=O)N3CCC(F)(F)/C(=C\C(=O)NCc4cccc(C#N)n4)c4ccccc43)c(Cl)c2)n1 showed a Ki (Vasopressin V1a receptor) of 22 nM, a Ratio Ki (Homo sapiens) of 3 and a Ki (Vasopressin V2 receptor [1]) of 7.4 nM.

Cc1ccn(-c2ccc(C(=O)N3CCC(F)(F)/C(=C\C(=O)NCc4cccnc4)c4ccccc43)c(Cl)c2)n1 gave a Ki (Vasopressin V1a receptor) of 40 nM, a Ratio Ki (Homo sapiens) of 1.9 and a Ki (Vasopressin V2 receptor [1]) of 21 nM.

With Cc1ccn(-c2ccc(C(=O)N3CCC(F)(F)/C(=C\C(=O)O)c4ccccc43)c(Cl)c2)n1 the IC50 (Cytochrome P450 2C19) was over 20000 nM, the Ki (Vasopressin V1a receptor) was 6300 nM and the IC50 (Cytochrome P450 3A4) was over 20000 nM. It also gave an EC50 (Vasopressin V2 receptor [2]) of 4.2 nM, an Emax (Vasopressin V2 receptor [3]) of 92.4% and a Ratio Ki (Homo sapiens) of 252. The Activity (Rattus norvegicus) was “inactive”, the Ki (Vasopressin V2 receptor [1]) was 25 nM and the IC50 (Cytochrome P450 2C9) was over 20000 nM. For the same compound, the IC50 (Cytochrome P450 2D6) was 11000 nM.

CCCNC(=O)/C=C1/c2ccccc2N(C(=O)c2ccc(-n3ccc(C)n3)cc2Cl)CCC1(F)F showed a Ki (Vasopressin V1a receptor) of 13 nM, a Ratio Ki (Homo sapiens) of 0.72 and a Ki (Vasopressin V2 receptor [1]) of 18 nM.

Work on Cc1ccn(-c2ccc(C(=O)N3CCC(F)(F)/C(=C\C(=O)NCc4ccco4)c4ccccc43)c(Cl)c2)n1 yielded a Ki (Vasopressin V1a receptor) of 72 nM, a Ratio Ki (Homo sapiens) of 2.7 and a Ki (Vasopressin V2 receptor [1]) of 27 nM.

With Cc1ccn(-c2ccc(C(=O)N3CCC(F)(F)/C(=C\C(=O)NCC(=O)O)c4ccccc43)c(Cl)c2)n1 the Ki (Vasopressin V1a receptor) was 230 nM, the Ratio Ki (Homo sapiens) was 10 and the Ki (Vasopressin V2 receptor [1]) was 22 nM.

Cc1ccn(-c2ccc(C(=O)N3CCC(F)(F)/C(=C\C(N)=O)c4ccccc43)c(Cl)c2)n1 showed a Ki (Vasopressin V1a receptor) of 190 nM, a Ratio Ki (Homo sapiens) of 5.8 and a Ki (Vasopressin V2 receptor [1]) of 33 nM.

Cc1ccn(-c2ccc(C(=O)N3CCC(F)(F)/C(=C\C(=O)NCc4nc5ccccc5[nH]4)c4ccccc43)c(Cl)c2)n1 was tested, and the Ki (Vasopressin V1a receptor) was 72 nM, the Ratio Ki (Homo sapiens) was 6 and the Ki (Vasopressin V2 receptor [1]) was 12 nM.

Compound Cc1ccn(-c2ccc(C(=O)N3CCC(F)(F)/C(=C\C(=O)NCc4ccccn4)c4ccccc43)c(Cl)c2)n1 has a Ki (Vasopressin V1a receptor) of 26 nM.

With Cc1ccn(-c2ccc(C(=O)N3CCC(F)(F)/C(=C\C(=O)NCCN(C)C)c4ccccc43)c(Cl)c2)n1 the Ki (Vasopressin V1a receptor) was 59 nM, the Ratio Ki (Homo sapiens) was 1.1 and the Ki (Vasopressin V2 receptor [1]) was 53 nM.

COc1cccc(CNC(=O)/C=C2/c3ccccc3N(C(=O)c3ccc(-n4ccc(C)n4)cc3Cl)CCC2(F)F)n1 was tested, and the Ki (Vasopressin V1a receptor) was 47 nM, the Ratio Ki (Homo sapiens) was 2.9 and the Ki (Vasopressin V2 receptor [1]) was 16 nM.

Cc1ccn(-c2ccc(C(=O)N3CCC(F)(F)/C(=C\C(=O)NCCO)c4ccccc43)c(Cl)c2)n1 was tested, and the Ki (Vasopressin V1a receptor) was 28 nM, the EC50 (Vasopressin V2 receptor [2]) was 6.3 nM and the Emax (Vasopressin V2 receptor [3]) was 93.9%. For the same compound, the Activity (Rattus norvegicus) was “Active” and the Ki (Vasopressin V2 receptor [1]) was 9.7 nM.

For Cc1ccn(-c2ccc(C(=O)N3CCC(F)(F)/C(=C\C(=O)NCc4cnccn4)c4ccccc43)c(Cl)c2)n1, the Ki (Vasopressin V1a receptor) was 57 nM, the Ratio Ki (Homo sapiens) was 4.1 and the Ki (Vasopressin V2 receptor [1]) was 14 nM.

For Cc1ccn(-c2ccc(C(=O)N3CCC(F)(F)/C(=C\C(=O)NCc4ccccc4)c4ccccc43)c(Cl)c2)n1, the Ki (Vasopressin V1a receptor) was 43 nM, the Ratio Ki (Homo sapiens) was 2.3 and the Ki (Vasopressin V2 receptor [1]) was 19 nM.

In the case of Cc1ccn(-c2ccc(C(=O)N3CCC(F)(F)/C(=C\C(=O)NCc4nccs4)c4ccccc43)c(Cl)c2)n1, the Ki (Vasopressin V1a receptor) is reported as 43 nM, the Ratio Ki (Homo sapiens) is reported as 3.9 and the Ki (Vasopressin V2 receptor [1]) is reported as 11 nM.

With Cc1cccc(CNC(=O)/C=C2/c3ccccc3N(C(=O)c3ccc(-n4ccc(C)n4)cc3Cl)CCC2(F)F)n1 the Ki (Vasopressin V1a receptor) was 30 nM and the Ratio Ki (Homo sapiens) was 5.4.
